From ChEMBL document CHEMBL1129512, “Studies on the mechanism of phosphatidylinositol 3-kinase inhibition by wortmannin and related analogs” (J Med Chem, 1996)

Columns and labels:
[1] = In vitro inhibitory activity against Phosphatidylinositol 3-Kinase
Method in brief: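 Purified PI 3-kinase from bovine brain was used as the enzyme source. Results are reported as IC50 values.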

Mus musculus [2] = test: In vivo inhibition of tumor growth in C3H Mammary model was evaluated at dose 16 mg/kg peroral administration; format: functional; details: route oral
Method in brief: (§1)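 Murine tumours were serially passaged as tumour fragments, implanted s.c. by trochar in the axillary region. Daily oral dosing began 1 day after implant, as a suspension in 2.5% emulphor EL-620 in 0.9% NaCl. There were 10 randomized mice per group. Tumours were measured by caliper the day after the last dose, with weight = length × width² × 0.5. Inhibition was 100 × (1 − mean treated/mean control weight). A group was toxic if lethality was >25%.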

Mus musculus [3] = test: In vivo inhibition of tumor growth in C3H Mammary model was evaluated at dose 4.0 mg/kg peroral administration; format: functional; details: route oral
Method in brief: (§2)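 Murine C3H mammary tumour fragments were implanted subcutaneously by trochar in the axillary region, in groups of 10 randomized mice. Oral dosing started 1 day after implant, daily ×10, as a suspension in 2.5% emulphor EL-620 in 0.9% NaCl (water for one analog). Tumour weight, calculated as length×width²×0.5 from calipers, was measured the day after the last dose. Percent inhibition was calculated versus controls. Groups with >25% lethality were scored toxic.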

Mus musculus [4] = test: In vivo inhibition of tumor growth in C3H Mammary model was evaluated at dose 2.0 mg/kg peroral administration; format: functional; details: route oral; method in brief: as §2
Mus musculus [5] = test: In vivo inhibition of tumor growth in C3H Mammary model was evaluated at dose 8.0 mg/kg peroral administration; range is 60-79%; format: functional; details: route oral; method in brief: as §1

IC50 [1] [nM] | Structure (SMILES) | other results
> 500 | C/N=C/C1=C(O)O[C@H](COC)[C@@]2(C)C1=C(O)C(=O)C1=C2[C@H](OC(C)=O)C[C@]2(C)C(=O)CC[C@@H]12 | –
309 | COC[C@H]1OC(=O)c2coc3c2[C@@]1(C)C1=C(C3=O)[C@@H]2C[C@@H](OC(C)=O)C(=O)[C@@]2(C)C[C@H]1OC(C)=O | –
> 500 | COC[C@H]1OC(O)=C(C=N)C2=C(O)C(=O)C3=C([C@H](OC(C)=O)C[C@]4(C)C(=O)CC[C@@H]34)[C@]21C | –
52 | CCCCS/C=C1\C(=O)O[C@H](COC)[C@@]2(C)C1=C(O)C(=O)C1=C2[C@H](OC(C)=O)C[C@]2(C)C(=O)CC[C@@H]12 | –
77 | COC[C@H]1OC(=O)c2coc3c2[C@@]1(C)C1=C(C3=O)[C@@H]2C[C@@H](Br)C(=O)[C@@]2(C)C[C@H]1OC(C)=O | –
153 | COC[C@H]1OC(=O)c2coc3c2[C@@]1(C)C1=C(C3=O)[C@@H]2C[C@@H](O)C(=O)[C@@]2(C)C[C@H]1OC(C)=O | –
4600 | COC(=O)c1coc2c(O)c3c(c(C)c12)C=C[C@]1(C)C(=O)CC[C@@H]31 | inhibition in vivo at 16 mg/kg (Mus musculus [2]): < 60%
17 | COC[C@H]1OC(=O)c2coc3c2[C@@]1(C)C1=C(C3=O)[C@@H]2CCC(=O)[C@@]2(C)CC1 | inhibition in vivo at 4 mg/kg (Mus musculus [3]): > 25%; inhibition in vivo at 2 mg/kg (Mus musculus [4]): < 60%

Structure (SMILES) | IC50 [1] [nM] | other results
COC[C@H]1OC(=O)c2coc3c2[C@@]1(C)C1=CC[C@]2(C)C(=O)CC[C@H]2C1C3=O (some centres undefined) | 54 | inhibition in vivo at 8 mg/kg (Mus musculus [5]): 79%; inhibition in vivo at 16 mg/kg (Mus musculus [2]): > 25%
